Published values pooled from the literature.
Target: Tyrosine-protein kinase ITK/TSK (ITK, Homo sapiens, UniProt Q08881)
Sequence (Q08881 1-620, as in one of the studies): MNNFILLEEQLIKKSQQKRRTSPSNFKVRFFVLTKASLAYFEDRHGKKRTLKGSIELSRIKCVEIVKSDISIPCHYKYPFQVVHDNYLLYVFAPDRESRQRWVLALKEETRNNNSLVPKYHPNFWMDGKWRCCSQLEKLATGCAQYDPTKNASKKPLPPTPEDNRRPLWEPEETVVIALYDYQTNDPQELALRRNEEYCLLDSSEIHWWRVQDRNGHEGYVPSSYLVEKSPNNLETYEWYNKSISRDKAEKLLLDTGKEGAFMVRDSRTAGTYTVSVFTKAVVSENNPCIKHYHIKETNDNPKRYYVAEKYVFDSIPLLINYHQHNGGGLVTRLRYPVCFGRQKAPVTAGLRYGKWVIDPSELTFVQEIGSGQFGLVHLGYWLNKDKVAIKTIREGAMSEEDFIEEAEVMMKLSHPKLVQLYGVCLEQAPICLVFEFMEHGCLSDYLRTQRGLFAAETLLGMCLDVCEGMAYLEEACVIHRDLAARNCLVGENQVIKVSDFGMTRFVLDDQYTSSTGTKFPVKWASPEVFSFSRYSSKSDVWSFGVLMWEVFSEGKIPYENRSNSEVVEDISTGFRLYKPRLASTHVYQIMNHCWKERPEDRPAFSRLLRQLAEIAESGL

CNC(=O)c1cc(Oc2ccc(NC(=O)Nc3ccc(Cl)c(C(F)(F)F)c3)cc2)ccn1  inhibition (enzyme activity; inhibitor; 10 µM): 32%
O=C(Nc1cnn(-c2csc(C(=O)NC3COC3)c2)c1)Nc1c(F)cccc1Cl  remaining activity (enzyme activity; inhibitor; 5 µM): 92.8%
COc1cc2nccc(Oc3ccc(NC(=O)c4c5n(n(-c6ccc(F)cc6)c4=O)CCCC5)cc3)c2cc1OC  inhibition (enzyme activity; inhibitor; 0.1 µM): 9%
N#CCCc1ccc2c(c1)-c1[nH]c3ccc([N+](=O)[O-])cc3c1CC(=O)N2  remaining signal (cell-free assay; 0.5 µM): 99.9%
Cc1ccc(C(=O)NCc2ccsc2)cc1C#Cc1cn(C(C)C)c2ncnc(N)c12  activity vs control (enzyme activity; inhibitor; 1 µM): 97%
c1nc2c(Nc3ccc4c(c3)OCCO4)nc(Nc3ccc4c(c3)OCCO4)nc2[nH]1  activity vs control (enzyme activity; inhibitor; 10 µM): 5.1%
O=C(Nc1cccnn1)N1CCC(=Cc2cccc(Oc3ccc(C(F)(F)F)cn3)c2)CC1  remaining binding (cell-free assay; competition with immobilised ligand; 1 µM): 100%
COc1cc2ncnc(Nc3ccc(Oc4ccccc4)c(C)c3C)c2cc1OC  inhibition (enzyme activity; inhibitor; 1 µM): 7%
CCC(=O)N[C@H]1CC[C@@H](C(=O)N(C)c2ccc(-c3nc4ccccc4o3)cc2)C1  remaining binding (cell-free assay; competition with immobilised ligand; 1 µM): 100%
CN1CC(Oc2cnc(C#N)cc2-c2ccn3nc(NC(=O)C4CC4)cc3c2)C1  inhibition (enzyme activity; inhibitor; 1 µM): 3%
CC(C)(C)c1nc(-c2cccc(NS(=O)(=O)c3c(F)cccc3F)c2F)c(-c2ccnc(N)n2)s1  remaining activity (enzyme activity; inhibitor; radiometric; 1 µM): 109%
CC1=C(C#N)[C@@H](c2ccc3[nH]nc(C)c3c2)C(C#N)=C(c2ccc(Cl)cc2)N1  remaining binding (cell-free assay; competition with immobilised ligand; 1 µM): 97.2%
Cc1ccc(C(=O)Nc2ccc(CN3CCN(C)CC3)c(C(F)(F)F)c2)cc1C#Cc1cnc2cccnn12  remaining activity (enzyme activity; 23.5 nM): 82%
CCc1ccccc1C(=O)Nc1n[nH]c2c(C)c(F)c(C3C(C#N)=C(C)N(C)C(C)=C3C#N)cc12  remaining binding (cell-free assay; competition with immobilised ligand; 1 µM): 86%
COc1cc2nccc(Oc3ccc(NC(=S)NC(=O)c4ccccc4C)cc3)c2cc1OC  remaining activity (enzyme activity; inhibitor; 0.5 µM): 80.6%
c1cnn2ncc(-c3ccnc(N4CCC45COC5)n3)c2c1  remaining binding (binding; 1 µM): 100%
O=C1Nc2ccc(Cl)cc2C1=Cc1cc(Cl)c(O)c(Cl)c1  remaining signal (cell-free assay; 0.5 µM): 91.8%
CN(C)C1CCN(CC#Cc2nn(C3CCCC3)c3nc(NCc4ccccc4)ncc23)C1 (stereo not shown)  inhibition (enzyme activity; inhibitor; FRET; 10 µM): 15%
CCN(CC)CCNC(=O)c1c(C)[nH]c(/C=C2\C(=O)Nc3ccc(F)cc32)c1C  inhibition (enzyme activity; inhibitor; 10 µM): 93%
COc1cc2c(Nc3ccc(Br)cc3F)ncnc2cc1OCC1CCN(C)CC1  remaining signal (cell-free assay; 0.5 µM): 101%
Cc1nc(C2CCN(C(=O)c3ccc(OC(F)(F)F)cc3N)CC2)c2ncc(N3CCN(C)CC3)cc2n1  remaining binding (cell-free assay; competition with immobilised ligand; 1 µM): 89%
CCN(CC)CCNC(=O)c1c(C)[nH]c(/C=C2\C(=O)Nc3ccc(Cl)cc32)c1C  remaining activity (enzyme activity; inhibitor; 0.5 µM): 30%
CO[C@@H](C)c1c(Nc2ccc([C@H](N(C)C(=O)C3CCS(=O)(=O)CC3)C(F)(F)F)cc2)cnc2cc(Cl)nn12  remaining binding (cell-free assay; competition with immobilised ligand; 1 µM): 88%
Cc1cc(NC(=O)c2cccc3cc(-c4cccc5[nH]nc(N)c45)ccc23)ccc1F  activity vs control (enzyme activity; inhibitor; 0.1 µM): 104%
C[C@@H]1CN(c2cc(-c3n[nH]c4ccc(OC5(C)CC5)cc34)ncn2)C[C@H](C)O1  remaining binding (cell-free assay; competition with immobilised ligand; 0.1 µM): 87%
O=c1cc(-c2cccc3c2Sc2ccccc2S3)oc(N2CCOCC2)c1  remaining activity (enzyme activity; inhibitor; 0.5 µM): 96.6%
CNCc1ccccc1-c1csc([C@H](C)Nc2nc(C)nc3cc(OC)c(OC)cc23)c1  remaining binding (cell-free assay; competition with immobilised ligand; 1 µM): 100%
Nc1ncnc2occ(-c3ccc(NC(=O)Nc4cc(C(F)(F)F)ccc4F)cc3)c12  remaining signal (cell-free assay; 20 µM): 12%
